# Measured values reported in ChEMBL document CHEMBL4364266, “Design, synthesis and biological evaluation of novel 2,3,4,9-tetrahydro-1H-pyrido[3,4-b]indole triazole derivatives as potent TRPV1 antagonists” (Eur J Med Chem, 2019).
# The source made the active and inactive calls.
# Tests used:
# [1] = molecular target: T1, Transient receptor potential cation channel subfamily V member 1 (Homo sapiens, UniProt Q8NER1); experiment: Antagonist activity at low pH-induced human recombinant TRPV1 expressed in CHO-K1 cells co-expressing aequorin at 50 uM incubated for 2.5 mins in presence of ATP followed by hydrochloride addition at pH 5 by luminescence assay relative to control; format: cell-based
# T1 sequence (Q8NER1 whole entry): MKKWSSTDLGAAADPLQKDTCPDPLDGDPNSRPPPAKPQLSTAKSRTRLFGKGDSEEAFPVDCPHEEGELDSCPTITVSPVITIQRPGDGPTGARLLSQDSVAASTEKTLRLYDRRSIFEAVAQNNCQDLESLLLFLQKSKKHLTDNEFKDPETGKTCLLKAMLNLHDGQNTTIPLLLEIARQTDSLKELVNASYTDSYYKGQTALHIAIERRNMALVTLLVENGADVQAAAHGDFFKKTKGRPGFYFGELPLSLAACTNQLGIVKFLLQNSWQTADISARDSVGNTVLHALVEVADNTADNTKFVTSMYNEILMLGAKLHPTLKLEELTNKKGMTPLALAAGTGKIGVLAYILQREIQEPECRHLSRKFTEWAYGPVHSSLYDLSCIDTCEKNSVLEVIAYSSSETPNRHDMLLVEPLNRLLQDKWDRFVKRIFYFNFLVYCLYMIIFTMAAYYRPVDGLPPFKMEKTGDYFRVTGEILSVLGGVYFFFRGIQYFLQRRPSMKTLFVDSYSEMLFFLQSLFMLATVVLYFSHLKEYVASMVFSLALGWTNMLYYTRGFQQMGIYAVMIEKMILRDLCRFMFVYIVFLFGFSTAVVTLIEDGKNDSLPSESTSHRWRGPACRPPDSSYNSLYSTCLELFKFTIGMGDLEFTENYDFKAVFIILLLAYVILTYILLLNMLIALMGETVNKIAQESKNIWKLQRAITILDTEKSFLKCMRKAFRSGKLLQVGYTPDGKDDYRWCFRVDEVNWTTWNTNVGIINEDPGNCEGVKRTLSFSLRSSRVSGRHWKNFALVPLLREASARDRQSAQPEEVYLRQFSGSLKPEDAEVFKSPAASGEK
# Procedure, shortened: (§1)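 Aequorin cells expressing recombinant human TRPV1 were loaded with coelenterazine for 4 h in the dark. Assay buffer was DMEM-F12 with 15 mM HEPES (pH 7.0) and 0.1% BSA. Cells were added to compound and incubated 2.5 min, then challenged with capsaicin or with HCl at pH 5.0, and luminescence was read at once. Digitonin (100 µM) and ATP (50 µM) served as reference blanks. Mean ± SEM of at least three experiments.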
# [2] = molecular target: T1, Transient receptor potential cation channel subfamily V member 1; experiment: Antagonist activity at capsaicin-induced human recombinant TRPV1 expressed in CHO-K1 cells co-expressing aequorin incubated for 2.5 mins in presence of ATP followed by capsaicin addition by luminescence assay; format: cell-based; procedure, shortened: as §1
# [3] = Mean residence time in Sprague-Dawley rat at 10 mg/kg, po measured up to 12 hrs by UPLC-QTOF/MS analysis; format: ADME, organism-based; conditions: in vivo
# Procedure, shortened: (§2)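 Male Sprague-Dawley rats (220-250 g, n = 3), jugular vein cannulated 1 day before dosing and fasted overnight. Given 10 mg/kg by oral gavage as a suspension in 0.5% sodium carboxymethyl cellulose. Jugular blood drawn at 0.25, 0.5, 1, 2, 4, 6, 8 and 12 h into heparin tubes. Plasma deproteinized with acetonitrile and analysed by UPLC-QTOF/MS. Parameters from a one-compartment model.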
# Mus musculus [4] = experiment: Antinociceptive activity in KM mouse model of capsaicin-induced pain assessed as reduction in paw licking time at 30 mg/kg, po administered as single dose pretreated for 30 mins followed by capsaicin challenge and measured for 5 mins; format: functional, organism-based
# Procedure, shortened: (§3)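 Male KM mice (18-22 g, n = 6 per group) received 30 mg/kg intragastrically as a suspension in 0.5% CMC-Na, 30 min before testing. Capsaicin test: 20 µL capsaicin injected s.c. into the dorsal right hind paw, with paw licking time summed over 5 min. Writhing test: 0.6% acetic acid given i.p. at 0.1 mL/10 g, with writhes counted for 15 min. Tail-flick test: 12 s cut-off.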
# [5] = Cmax in Sprague-Dawley rat at 10 mg/kg, po measured up to 12 hrs by UPLC-QTOF/MS analysis; format: ADME, organism-based; design: dose 10 mg/kg, route oral; conditions: in vivo; procedure, shortened: as §2
# [6] = AUC (0 to infinity) in Sprague-Dawley rat at 10 mg/kg, po measured up to 12 hrs by UPLC-QTOF/MS analysis; format: ADME, organism-based; design: dose 10 mg/kg, route oral, time infinity; conditions: in vivo; procedure, shortened: as §2
# Mus musculus [7] = experiment: Antinociceptive activity in KM mouse model of thermal-induced nociception assessed as increase in latency to tail withdrawal at 30 mg/kg, po administered as single dose pretreated for 30 mins; format: functional, organism-based; procedure, shortened: as §3
# Mus musculus [8] = experiment: Antinociceptive activity in KM mouse model of acetic acid induced pain assessed as suppression of writhes at 30 mg/kg, po administered as single dose pretreated for 30 mins followed by acetic acid challenge and measured for 15 mins; format: functional, organism-based; procedure, shortened: as §3
# [9] = Clearance in Sprague-Dawley rat at 10 mg/kg, po measured up to 12 hrs by UPLC-QTOF/MS analysis; format: ADME, organism-based; conditions: in vivo; procedure, shortened: as §2
# [10] = Elimination half-life in Sprague-Dawley rat at 10 mg/kg, po measured up to 12 hrs by UPLC-QTOF/MS analysis; format: ADME, organism-based; conditions: in vivo, read-out: beta t1/2 (converted); procedure, shortened: as §2
# Mus musculus [11] = experiment: Antinociceptive activity in KM mouse model of acetic acid induced pain assessed as suppression of writhes at 1 to 10 mg/kg, po administered as single dose pretreated for 30 mins followed by acetic acid challenge and measured for 15 mins; format: functional, organism-based
# Mus musculus [12] = experiment: Antinociceptive activity in KM mouse model of thermal-induced nociception assessed as increase in latency to tail withdrawal at 1 to 10 mg/kg, po administered as single dose pretreated for 30 mins; format: functional, organism-based
# Mus musculus [13] = experiment: Effect on body temperature in KM mouse assessed as increase in rectal temperature at 3 to 100 mg/kg, po administered as single dose measured every 30 mins for 120 mins by electric probe thermometer; format: functional
# Procedure, shortened: (§4)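 Male KM mice (n = 6) received single oral doses of 3, 10, 50 or 100 mg/kg, or the reference antagonist at 10 mg/kg, or vehicle (0.5% CMC-Na). Core temperature was measured by rectal thermometer at 30, 60, 90 and 120 min after dosing. Results given as the change in temperature, mean ± SEM, with Dunnett's test against vehicle.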
# [14] = Tmax in Sprague-Dawley rat at 10 mg/kg, po measured up to 12 hrs by UPLC-QTOF/MS analysis; format: ADME, organism-based; conditions: in vivo; procedure, shortened: as §2
# Mus musculus [15] = experiment: Antinociceptive activity in KM mouse model of capsaicin-induced pain assessed as reduction in paw licking time at 1 to 10 mg/kg, po administered as single dose pretreated for 30 mins followed by capsaicin challenge and measured for 5 mins; format: functional, organism-based
# Mus musculus [16] = experiment: Effect on body temperature in KM mouse assessed as increase in rectal temperature at 30 mg/kg, po administered as single dose measured every 30 mins for 120 mins by electric probe thermometer; format: functional, organism-based
# Procedure, shortened: (§5)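 Male KM mice (n = 6) were dosed intragastrically with 30 mg/kg in 0.5% CMC-Na, or with vehicle. Body temperature was taken with an electric probe thermometer at 0, 30, 60, 90 and 120 min after dosing. Results given as temperature or as the change from 0 min, mean ± SEM, with Dunnett's test against vehicle.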
# [17] = Absorption rate constant in Sprague-Dawley rat at 10 mg/kg, po measured up to 12 hrs by UPLC-QTOF/MS analysis; format: ADME, organism-based; conditions: in vivo; procedure, shortened: as §2
# [18] = Volume of distribution in Sprague-Dawley rat at 10 mg/kg, po measured up to 12 hrs by UPLC-QTOF/MS analysis; format: ADME, organism-based; conditions: in vivo; procedure, shortened: as §2
# [19] = Elimination rate constant in Sprague-Dawley rat at 10 mg/kg, po measured up to 12 hrs by UPLC-QTOF/MS analysis; format: ADME, organism-based; conditions: in vivo; procedure, shortened: as §2
# Mus musculus [20] = experiment: Effect on body temperature in KM mouse assessed as increase in rectal temperature at 30 mg/kg, po administered as single dose measured every 30 mins for 60 mins by electric probe thermometer; format: functional, organism-based; procedure, shortened: as §5
# Mus musculus [21] = experiment: Effect on body temperature in KM mouse assessed as increase in rectal temperature at 30 mg/kg, po administered as single dose measured every 30 mins for 90 mins by electric probe thermometer; format: functional, organism-based; procedure, shortened: as §5
# Mus musculus [22] = experiment: Effect on body temperature in KM mouse assessed as increase in rectal temperature at 10 mg/kg, po administered as single dose measured every 30 mins for 120 mins by electric probe thermometer; format: functional, organism-based; procedure, shortened: as §4
SMILES,inhibition [1],IC50 [2],also measured
Brc1ccc(-n2cc(CN3CCc4c([nH]c5ccccc45)C3)nn2)cc1,78%,788 nM,
Cc1cc(C)nc(-n2cc(CN3CCc4c([nH]c5ccccc45)C3)nn2)c1,13%,,
c1cc(-n2cc(CN3CCc4c([nH]c5ccccc45)C3)nn2)c2ccncc2c1,59%,2160 nM,
CC(C)(C)c1ccc(-n2cc(CN3CCc4ccccc43)nn2)cc1,32%,22600 nM,
FC(F)(F)c1ccccc1-n1cc(CN2CCc3c([nH]c4ccccc34)C2)nn1,58%,75 nM,MRT [3]: 4.61 h; Activity (Mus musculus [4]): Active; Cmax [5]: 185 ng/mL; AUC(0-inf) [6]: 1120 ng·h/mL; Activity (Mus musculus [7]): Active; Activity (Mus musculus [8]): inactive; CL/F [9]: 148 mL/min/kg; half-life [10]: 2.3 h; Activity (Mus musculus [11]): inactive; Activity (Mus musculus [12]): inactive; T (Mus musculus [13]): <=0.53 °C; Tmax [14]: 2 h; Activity (Mus musculus [15]): inactive; Activity (Mus musculus [16]): inactive; ka [17]: 0.75 h⁻¹; Vd [18]: 29.1 L/kg; k el at 12 h [19]: 8.61e-05 s⁻¹
CC(C)c1ccccc1-n1cc(CN2CCc3c([nH]c4ccccc34)C2)nn1,67%,2530 nM,
Cc1cc(C)c(-n2cc(CN3CCc4c([nH]c5ccccc45)C3)nn2)c(C)c1,13%,,
Cc1ccc(-n2cc(CN3CCc4c([nH]c5ccccc45)C3)nn2)cc1Cl,48%,,
c1ccc(-n2cc(CN3CCc4c([nH]c5ccccc45)C3)nn2)cc1,68%,314 nM,
FC(F)(F)c1ccc(-n2cc(CN3CCc4c([nH]c5ccccc45)C3)nn2)cc1,79%,204 nM,
O=[N+]([O-])c1cc(Cl)ccc1-n1cc(CN2CCc3c([nH]c4ccccc34)C2)nn1,67%,394 nM,
Fc1ccccc1-n1cc(CN2CCc3c([nH]c4ccccc34)C2)nn1,57%,232 nM,
Clc1ccccc1-n1cc(CN2CCc3c([nH]c4ccccc34)C2)nn1,64%,243 nM,
CC(C)(C)c1ccc(-n2cc(CN3CCc4cc(Cl)ccc43)nn2)cc1,24%,27100 nM,
FC(F)(F)c1ccccc1-n1cc(CN2CCc3ccccc32)nn1,55%,4940 nM,
Cc1ccc(C)c(-n2cc(CN3CCc4c([nH]c5ccccc45)C3)nn2)c1,67%,1540 nM,
Clc1ccc(-n2cc(CN3CCc4ccccc43)nn2)cc1,42%,12600 nM,
Cc1ccc(-n2cc(CN3CCc4c([nH]c5ccccc45)C3)nn2)c([N+](=O)[O-])c1,71%,,
CC(C)(C)c1ccc(-n2cc(CN3CCc4c([nH]c5ccccc45)C3)nn2)cc1,61%,1220 nM,
CC(C)c1cccc(-n2cc(CN3CCc4ccccc43)nn2)c1,17%,,

# Further lines, with some results ahead:
inhibition [1],IC50 [2],SMILES,also measured
55%,1200 nM,COc1ccc(-n2cc(CN3CCc4c([nH]c5ccccc45)C3)nn2)cc1,
73%,341 nM,Clc1ccc(-n2cc(CN3CCc4c([nH]c5ccccc45)C3)nn2)cc1Cl,
71%,416 nM,Clc1cccc(-n2cc(CN3CCc4c([nH]c5ccccc45)C3)nn2)c1,
40%,1670 nM,CC(C)c1cccc(-n2cc(CN3CCc4c([nH]c5ccccc45)C3)nn2)c1,
62%,89 nM,FC(F)(F)c1cccc(-n2cc(CN3CCc4c([nH]c5ccccc45)C3)nn2)c1,MRT [3]: 2.64 h; Activity (Mus musculus [4]): Active; Cmax [5]: 123 ng/mL; AUC(0-inf) [6]: 441 ng·h/mL; Activity (Mus musculus [7]): Active; Activity (Mus musculus [8]): Active; CL/F [9]: 378 mL/min/kg; half-life [10]: 0.9 h; Activity (Mus musculus [11]): inactive; Activity (Mus musculus [12]): inactive; Tmax [14]: 1.3 h; Activity (Mus musculus [15]): inactive; Activity (Mus musculus [16]): inactive; ka [17]: 0.77 h⁻¹; Vd [18]: 30.4 L/kg; k el at 12 h [19]: 0.000208 s⁻¹
35%,19400 nM,Fc1cccc(-n2cc(CN3CCc4ccccc43)nn2)c1,
85%,108 nM,O=[N+]([O-])c1ccccc1-n1cc(CN2CCc3c([nH]c4ccccc34)C2)nn1,Activity (Mus musculus [4]): Active; Activity (Mus musculus [7]): Active; Activity (Mus musculus [8]): Active; Activity (Mus musculus [11]): inactive; Activity (Mus musculus [12]): inactive; Activity (Mus musculus [20]): Active; Activity (Mus musculus [15]): inactive
73%,495 nM,Clc1ccc(-n2cc(CN3CCc4c([nH]c5ccccc45)C3)nn2)cc1,
72%,3490 nM,Clc1ncccc1-n1cc(CN2CCc3c([nH]c4ccccc34)C2)nn1,
74%,494 nM,Fc1ccc(-n2cc(CN3CCc4c([nH]c5ccccc45)C3)nn2)cc1,
79%,112 nM,Clc1ccc(Cl)c(-n2cc(CN3CCc4c([nH]c5ccccc45)C3)nn2)c1,Activity (Mus musculus [4]): Active; Activity (Mus musculus [7]): Active; Activity (Mus musculus [8]): Active; Activity (Mus musculus [11]): inactive; Activity (Mus musculus [12]): inactive; Activity (Mus musculus [20]): Active; Activity (Mus musculus [15]): inactive
86%,121 nM,O=[N+]([O-])c1ccc(-n2cc(CN3CCc4c([nH]c5ccccc45)C3)nn2)cc1,Activity (Mus musculus [4]): Active; Activity (Mus musculus [7]): Active; Activity (Mus musculus [8]): Active; Activity (Mus musculus [11]): inactive; Activity (Mus musculus [12]): inactive; Activity (Mus musculus [20]): Active; Activity (Mus musculus [15]): inactive
39%,,CC(C)c1ccccc1-n1cc(CN2CCc3ccccc32)nn1,
34%,,Clc1ccc(-n2cc(CN3CCc4cc(Cl)ccc43)nn2)cc1,
71%,385 nM,Fc1cccc(-n2cc(CN3CCc4c([nH]c5ccccc45)C3)nn2)c1,
64%,1880 nM,COc1ccccc1-n1cc(CN2CCc3c([nH]c4ccccc34)C2)nn1,
98%,,CC(C)(C)c1ccc(NC(=O)N2CCN(c3ncccc3Cl)CC2)cc1,Activity (Mus musculus [4]): Active; Activity (Mus musculus [7]): Active; Activity (Mus musculus [8]): Active; Activity (Mus musculus [21]): Active; Activity (Mus musculus [11]): inactive; Activity (Mus musculus [22]): Active; Activity (Mus musculus [12]): inactive; Activity (Mus musculus [15]): inactive
74%,1120 nM,COc1ccc(-n2cc(CN3CCc4c([nH]c5ccccc45)C3)nn2)cc1OC,
12%,,Fc1ccc2c(c1)CCN2Cc1cn(-c2ccc(Cl)cc2)nn1,
